Measurements from ChEMBL document CHEMBL1136089, “Synthesis and in vitro activity of new methylenepiperidinyl and methylenepyrrolidinyl oxazolidinone antibacterial agents” (Bioorg Med Chem Lett, 2003).
Values after ≈ are worked out from the molar mass of the structure shown.

Legend:
[1] = tested on: Enterococcus faecalis; test: In vitro antibacterial activity against Enterococcus faecalis C6291 (E. f. 1); assay type: functional
Summary of the method: (§1)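 MIC by agar dilution on Mueller–Hinton agar, inoculum 10⁴ CFU/spot. Reported in μg/mL.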

[2] = tested on: Enterococcus faecalis; test: In vitro antibacterial activity against Enterococcus faecalis C6301 (E. f. 1); assay type: functional; summary of the method: as §1
[3] = tested on: Staphylococcus epidermidis; test: In vitro antibacterial activity against Staphylococcus epidermis ATCC 1228; assay type: functional; summary of the method: as §1
[4] = tested on: Staphylococcus epidermidis; test: In vitro antibacterial activity against Staphylococcus epidermis C2235; assay type: functional; summary of the method: as §1
[5] = tested on: Staphylococcus aureus; test: In vitro antibacterial activity against Staphylococcus aureus; assay type: functional
[6] = tested on: Staphylococcus aureus; test: In vitro antibacterial activity against ciprofloxacin-resistant Staphylococcus aureus (CRSA); assay type: functional
[7] = tested on: Staphylococcus aureus; test: In vitro antibacterial activity against methicillin-resistant Staphylococcus aureus (MRSA); assay type: functional
[8] = tested on: Staphylococcus aureus; test: In vitro antibacterial against methicillin-susceptible Staphylococcus aureus (MSSA); assay type: functional
[9] = tested on: Streptococcus pyogenes; test: In vitro antibacterial activity against Streptococcus pyogenes C6003
[10] = tested on: Streptococcus pyogenes; test: In vitro antibacterial activity against Streptococcus pyogenes ATTCC8668
[11] = tested on: Enterococcus faecium; test: In vitro antibacterial activity against vancomycin-resistant Enterococcus faecium C6487
[12] = Cmax in male rat; assay type: ADME, organism-based; conditions: in vivo
Summary of the method: (§2)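 Single oral dose of 15 mg/Kg to rats, with compound dissolved in 50% PEG solution.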

[13] = In vivo activity against Staphylococcus aureus when administered orally for 1 hr in rat at a dose of 15 mg/kg; assay type: ADME, organism-based; set-up: dose 15 mg/kg, route oral; conditions: po
[14] = Tmax in male rat; assay type: ADME, organism-based; conditions: in vivo; summary of the method: as §2
[15] = Area under curve was determined in male rat; assay type: ADME, organism-based; conditions: in vivo; summary of the method: as §2

| Compound | MIC [1] | MIC [2] | MIC [3] | MIC [4] | MIC [5] | MIC [6] | MIC [7] | MIC [8] | MIC [9] | MIC [10] | MIC [11] | Cmax [12] | half-life [13] | Tmax [14] | AUC [15] |
| --- | --- | --- | --- | --- | --- | --- | --- | --- | --- | --- | --- | --- | --- | --- | --- |
| CC(=O)NC[C@H]1CN(c2ccc(N3CCC(=Cc4cc(-c5csnc5C)no4)CC3)c(F)c2)C(=O)O1 | 8 µg/mL (≈ 15.6 µM) | 8 µg/mL (≈ 15.6 µM) | 2 µg/mL (≈ 3.91 µM) | 4 µg/mL (≈ 7.82 µM) | 16 µg/mL (≈ 31.3 µM) | 8 µg/mL (≈ 15.6 µM) | 8 µg/mL (≈ 15.6 µM) | 16 µg/mL (≈ 31.3 µM) | 8 µg/mL (≈ 15.6 µM) | 2 µg/mL (≈ 3.91 µM) | 4 µg/mL (≈ 7.82 µM) |  |  |  |  |
| CCOC(=O)C(C)=C1CCN(c2ccc(N3C[C@H](CNC(C)=O)OC3=O)cc2F)CC1 | 8 µg/mL (≈ 18.5 µM) | 8 µg/mL (≈ 18.5 µM) | 4 µg/mL (≈ 9.23 µM) | 8 µg/mL (≈ 18.5 µM) | 16 µg/mL (≈ 36.9 µM) | 8 µg/mL (≈ 18.5 µM) | 8 µg/mL (≈ 18.5 µM) | 16 µg/mL (≈ 36.9 µM) | 16 µg/mL (≈ 36.9 µM) | 4 µg/mL (≈ 9.23 µM) | 8 µg/mL (≈ 18.5 µM) |  |  |  |  |
| CC(=O)NC[C@H]1CN(c2ccc(N3CCC(=Cc4cc(-c5cccs5)no4)CC3)c(F)c2)C(=O)O1 | 16 µg/mL (≈ 32.2 µM) | 16 µg/mL (≈ 32.2 µM) | 4 µg/mL (≈ 8.06 µM) | 8 µg/mL (≈ 16.1 µM) | 32 µg/mL (≈ 64.4 µM) | 16 µg/mL (≈ 32.2 µM) | 16 µg/mL (≈ 32.2 µM) | 16 µg/mL (≈ 32.2 µM) | 16 µg/mL (≈ 32.2 µM) | 2 µg/mL (≈ 4.03 µM) | 16 µg/mL (≈ 32.2 µM) |  |  |  |  |
| C/C(S)=N/C[C@H]1CN(c2ccc(N3CCC(=CC#N)CC3)c(F)c2)C(=O)O1 | 1 µg/mL (≈ 2.57 µM) | 1 µg/mL (≈ 2.57 µM) | 0.5 µg/mL (≈ 1.29 µM) | 0.5 µg/mL (≈ 1.29 µM) | 2 µg/mL (≈ 5.15 µM) | 2 µg/mL (≈ 5.15 µM) | 2 µg/mL (≈ 5.15 µM) | 2 µg/mL (≈ 5.15 µM) | 0.25 µg/mL (≈ 0.644 µM) | 0.5 µg/mL (≈ 1.29 µM) | 0.5 µg/mL (≈ 1.29 µM) |  |  |  |  |
| CCOC(=O)C(Cl)=C1CCN(c2ccc(N3C[C@H](CNC(C)=O)OC3=O)cc2F)CC1 | 4 µg/mL (≈ 8.81 µM) | 2 µg/mL (≈ 4.41 µM) | 2 µg/mL (≈ 4.41 µM) | 4 µg/mL (≈ 8.81 µM) | 32 µg/mL (≈ 70.5 µM) | 16 µg/mL (≈ 35.3 µM) | 16 µg/mL (≈ 35.3 µM) | 8 µg/mL (≈ 17.6 µM) | 8 µg/mL (≈ 17.6 µM) | 2 µg/mL (≈ 4.41 µM) | 4 µg/mL (≈ 8.81 µM) |  |  |  |  |
| CCOC(=O)C=C1CCN(c2ccc(N3C[C@H](CNC(C)=O)OC3=O)cc2F)CC1 | 8 µg/mL (≈ 19.1 µM) | 8 µg/mL (≈ 19.1 µM) | 4 µg/mL (≈ 9.54 µM) | 8 µg/mL (≈ 19.1 µM) | 16 µg/mL (≈ 38.1 µM) | 8 µg/mL (≈ 19.1 µM) | 8 µg/mL (≈ 19.1 µM) | 16 µg/mL (≈ 38.1 µM) | 8 µg/mL (≈ 19.1 µM) | 2 µg/mL (≈ 4.77 µM) | 8 µg/mL (≈ 19.1 µM) |  |  |  |  |
| CC(=O)NC[C@H]1CN(c2ccc(N3CCC(=C(C)C#N)CC3)c(F)c2)C(=O)O1 | 2 µg/mL (≈ 5.18 µM) | 2 µg/mL (≈ 5.18 µM) | 0.5 µg/mL (≈ 1.29 µM) | 2 µg/mL (≈ 5.18 µM) | 2 µg/mL (≈ 5.18 µM) | 2 µg/mL (≈ 5.18 µM) | 2 µg/mL (≈ 5.18 µM) | 2 µg/mL (≈ 5.18 µM) | 2 µg/mL (≈ 5.18 µM) | 0.5 µg/mL (≈ 1.29 µM) | 1 µg/mL (≈ 2.59 µM) |  |  |  |  |
| CC(=O)NC[C@H]1CN(c2ccc(N3CCC(=CC(C)OC(C)=O)CC3)c(F)c2)C(=O)O1 (stereo partly specified) | 8 µg/mL (≈ 18.5 µM) | 8 µg/mL (≈ 18.5 µM) | 2 µg/mL (≈ 4.61 µM) | 8 µg/mL (≈ 18.5 µM) | 16 µg/mL (≈ 36.9 µM) | 16 µg/mL (≈ 36.9 µM) | 8 µg/mL (≈ 18.5 µM) | 16 µg/mL (≈ 36.9 µM) | 8 µg/mL (≈ 18.5 µM) | 0.25 µg/mL (≈ 0.577 µM) | 4 µg/mL (≈ 9.23 µM) |  |  |  |  |
| CC(=O)NC[C@H]1CN(c2ccc(N3CC/C(=C(\C)C#N)C3)c(F)c2)C(=O)O1 |  | 4 µg/mL (≈ 10.7 µM) | 1 µg/mL (≈ 2.69 µM) | 1 µg/mL (≈ 2.69 µM) | 1 µg/mL (≈ 2.69 µM) | 1 µg/mL (≈ 2.69 µM) |  |  |  |  | 2 µg/mL (≈ 5.37 µM) |  |  |  |  |
| CC(=O)NC[C@H]1CN(c2ccc(N3CCC(=CC(=O)[O-])CC3)c(F)c2)C(=O)O1.[Na+] | 8 µg/mL | 4 µg/mL | 1 µg/mL | 1 µg/mL | 8 µg/mL | 8 µg/mL | 4 µg/mL | 8 µg/mL | 8 µg/mL | 2 µg/mL | 8 µg/mL |  |  |  |  |
| CC(=O)NC[C@H]1CN(c2ccc(N3CC/C(=C/C#N)C3)c(F)c2)C(=O)O1 |  | 1 µg/mL (≈ 2.79 µM) | 0.5 µg/mL (≈ 1.4 µM) |  | 0.5 µg/mL (≈ 1.4 µM) | 0.5 µg/mL (≈ 1.4 µM) |  |  |  |  | 1 µg/mL (≈ 2.79 µM) |  |  |  |  |
| CC(=O)NC[C@H]1CN(c2ccc(N3CCOCC3)c(F)c2)C(=O)O1 [LINEZOLID] |  |  | 0.5 µg/mL (≈ 1.48 µM) | 2 µg/mL (≈ 5.93 µM) |  |  |  |  |  | 0.5 µg/mL (≈ 1.48 µM) |  | 1390 ng/mL | 3.09 h | 0.333 h | 4240 ng·h/mL |
| CN[C@H](CC(C)C)C(=O)N[C@H]1C(=O)N[C@@H](CC(N)=O)C(=O)N[C@H]2C(=O)N[C@H]3C(=O)N[C@H](C(=O)N[C@H](C(=O)O)c4cc(O)cc(O)c4-c4cc3ccc4O)[C@H](O)c3ccc(c(Cl)c3)Oc3cc2cc(c3O[C@@H]2O[C@H](CO)[C@@H](O)[C@H](O)[C@H]2O[C@H]2C[C@](C)(N)[C@H](O)[C@H](C)O2)Oc2ccc(cc2Cl)[C@H]1O [VANCOMYCIN] | 2 µg/mL (≈ 1.38 µM) | 1 µg/mL (≈ 0.69 µM) |  |  |  |  |  |  |  | 0.12 µg/mL (≈ 0.0828 µM) | > 32 µg/mL |  |  |  |  |
